Laboratory results from ChEMBL document CHEMBL1926551, “Design, synthesis and in vitro evaluation of novel chroman-4-one, chroman, and 2H-chromene derivatives as human rhinovirus capsid-binding inhibitors” (Bioorg Med Chem, 2011).
Activity calls are given as the source filed them. The calls are words filed in the database; no cut-off is given here.

Assays:
[1] = Therapeutic index, ratio of TC50 for human HeLa cells to IC50 for Human rhinovirus 1B infected in human HeLa cells; type: cell-based; details: read-out: TI
Summary of the method: (§1)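 Therapeutic index calculated as HeLa TC50 (XTT, 3 days) divided by the plaque-reduction IC50 for the respective serotype.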

rhinovirus A1B [2] = experiment: Antiviral activity against Human rhinovirus 1B infected in human HeLa cells assessed as inhibition of virus induced-plaque formation after 3 days by neutral red-based plaque reduction assay; type: functional, organism-based; details: Rhinovirus A, 72 h
Summary of the method: (§2)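 HeLa (Ohio) monolayers infected with virus giving about 100 plaques/well and adsorbed 1 h at 33 °C. The inoculum was removed and cells were overlaid with plaque medium ± fourfold compound dilutions, starting from the maximum non-cytotoxic concentration (MNTC). After 3 days at 33 °C, cells were stained with neutral red (0.2 mg/mL in PBS, pH 7.4) and plaques counted, triplicate wells.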

rhinovirus B14 [3] = experiment: Antiviral activity against Human rhinovirus 14 infected in human HeLa cells assessed as inhibition of virus induced-plaque formation after 3 days by neutral red-based plaque reduction assay; type: functional, organism-based; details: Rhinovirus B, 72 h
Summary of the method: as §2, with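 “wells. IC50 came from % plaque reduction vs log dose; where 50% was not reached, % inhibition at the MNTC was reported.” for “wells.”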

[4] = Therapeutic index, ratio of TC50 for human HeLa cells to IC50 for Human rhinovirus 14 infected in human HeLa cells; type: cell-based; details: read-out: TI; summary of the method: as §1
[5] = Cytotoxicity against human HeLa cells after 3 days by XTT based ELISA reader; type: cell-based; details: read-out: TC50
Summary of the method: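 HeLa cells seeded at 2 × 10^3 cells/well in growth medium (MEM, 8% FCS) with twofold compound dilutions from the maximum soluble concentration, triplicate wells. Matched ethanol controls were run. Plates were held 3 days at 37 °C, 5% CO2, then XTT was added (final 0.15 mg/mL) for 4 h.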

[6] = Cytotoxicity against human HeLa cells after 3 days by microscopic analysis; type: cell-based; details: read-out: MNCC
Summary of the method: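 HeLa cells exposed to twofold compound dilutions for 3 days at 37 °C and morphology scored microscopically on day 3. The MNTC is the highest concentration leaving morphology and viability unchanged in 100% of cells.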

rhinovirus B14 [7] = experiment: Antiviral activity against Human rhinovirus 14 infected in human HeLa cells assessed as inhibition of virus induced-plaque formation at 25 uM after 3 days by neutral red-based plaque reduction assay; type: functional; details: Rhinovirus B, 72 h; summary of the method: as §2
rhinovirus B14 [8] = experiment: Antiviral activity against Human rhinovirus 14 infected in human HeLa cells assessed as inhibition of virus induced-plaque formation at 12.5 uM after 3 days by neutral red-based plaque reduction assay; type: functional; details: Rhinovirus B, 72 h
Summary of the method: as §2, with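 “wells. IC50 came from % plaque reduction vs log dose; where 50% was not reached, % inhibition at the MNTC was reported.” for “wells.”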

rhinovirus A1B [9] = experiment: Antiviral activity against Human rhinovirus 1B in human HeLa cell monolayers assessed as reduction of viral infectivity at 42 uM at 56 degC pre-treated for 1 hr before thermal treatment measured after 20 mins by plaque assay (reference value: 2.9 log PFU/mL); type: functional
rhinovirus A1B [10] = experiment: Antiviral activity against Human rhinovirus 1B infected in human HeLa cells assessed as reduction of viral yield at 42 uM treated at the end of viral adsorption measured after 10 hrs by neutral red-based plaque reduction assay; type: functional, organism-based; details: TDE = time-dependent effect
rhinovirus A1B [11] = experiment: Antiviral activity against Human rhinovirus 1B infected in human HeLa cells assessed as reduction of viral yield at 42 uM treated at the end of viral adsorption followed by washout after 6 hrs measured after 10 hrs by neutral red-based plaque reduction assay; type: functional; details: Rhinovirus A
rhinovirus A1B [12] = experiment: Antiviral activity against Human rhinovirus 1B infected in human HeLa cells assessed as reduction of viral yield at 42 uM treated 30 mins after viral adsorption measured after 10 hrs by neutral red-based plaque reduction assay; type: functional; details: Rhinovirus A
rhinovirus A1B [13] = experiment: Antiviral activity against Human rhinovirus 1B infected in human HeLa cells assessed as reduction of viral yield at 42 uM treated at the end of viral adsorption followed by washout after 30 mins to 1 hr measured after 10 hrs by neutral red-based plaque reduction assay; type: functional; details: Rhinovirus A
rhinovirus A1B [14] = experiment: Antiviral activity against Human rhinovirus 1B infected in human HeLa cells assessed as reduction of viral yield at 42 uM treated before viral adsorption measured after 10 hrs by neutral red-based plaque reduction assay; type: functional; details: Rhinovirus A
rhinovirus A1B [15] = experiment: Antiviral activity against Human rhinovirus 1B infected in human HeLa cells assessed as reduction of viral yield at 42 uM treated during viral adsorption measured after 10 hrs by neutral red-based plaque reduction assay; type: functional; details: Rhinovirus A
Summary of the method: (§3)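 One-step growth: confluent HeLa monolayers infected with HRV 1B at MOI 5. Virus bound 1 h at 4 °C, then washed thrice with cold PBS; cultures were incubated at 33 °C to 10 h p.i. 42 µM compound was present either during binding only or throughout binding plus replication. Cultures were freeze-thawed three times, clarified, and yield titrated by plaque assay on HeLa.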

rhinovirus A1B [16] = experiment: Antiviral activity against Human rhinovirus 1B infected in human HeLa cells assessed as reduction of viral yield at 42 uM treated 2 hrs after viral adsorption measured after 10 hrs by neutral red-based plaque reduction assay; type: functional; details: Rhinovirus A
rhinovirus A1B [17] = experiment: Antiviral activity against Human rhinovirus 1B infected in human HeLa cells assessed as reduction of viral yield at 42 uM treated 6 hrs after viral adsorption measured after 10 hrs by neutral red-based plaque reduction assay; type: functional; details: Rhinovirus A
rhinovirus A1B [18] = experiment: Antiviral activity against Human rhinovirus 1B infected in human HeLa cells assessed as reduction of viral yield at 42 uM at 4 degC treated immediately after viral adsorption after 1 hr by neutral red-based plaque reduction assay; type: functional, organism-based
rhinovirus A1B [19] = experiment: Antiviral activity against Human rhinovirus 1B in human HeLa cell monolayers assessed as reduction of viral infectivity at 42 uM at pH 5 pre-treated for 1 hr before mild acid treatment measured after 30 mins by plaque assay (reference value: 3.8 log PFU/mL); type: functional
rhinovirus A1B [20] = experiment: Antiviral activity against Human rhinovirus 1B infected in human HeLa cells assessed as reduction of viral yield at 42 uM treated 60 mins after viral adsorption measured after 10 hrs by neutral red-based plaque reduction assay; type: functional; details: Rhinovirus A
rhinovirus A1B [21] = experiment: Antiviral activity against Human rhinovirus 1B infected in human HeLa cells assessed as reduction of viral yield at 42 uM treated 4 hrs after viral adsorption measured after 10 hrs by neutral red-based plaque reduction assay; type: functional; details: Rhinovirus A
rhinovirus A1B [22] = experiment: Antiviral activity against Human rhinovirus 1B infected in human HeLa cells assessed as reduction of viral yield at 42 uM treated 45 mins after viral adsorption measured after 10 hrs by neutral red-based plaque reduction assay; type: functional; details: Rhinovirus A
rhinovirus A1B [23] = experiment: Antiviral activity against Human rhinovirus 1B infected in human HeLa cells measured after dilution; type: functional, organism-based
Summary of the method: (§4)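 HRV 1B suspension at high titre incubated ± 42 µM compound for 1 h at 33 °C. It was then serially diluted 10-fold to reach non-inhibitory free compound levels, and infectivity was titrated by plaque assay on HeLa monolayers.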

rhinovirus A1B [24] = experiment: Antiviral activity against Human rhinovirus 1B assessed as reduction in infectivity titers at 42 uM after 1 hr using HeLa cell monolayers by plaque assay (reference value: 5.33 * 10^6 PFU/mL); type: functional; summary of the method: as §4
rhinovirus A1B [25] = experiment: Antiviral activity against Human rhinovirus 1B infected in human HeLa cells assessed as reduction of viral yield at 42 uM treated together with viral inoculum after 10 hrs by neutral red-based plaque reduction assay; type: functional; details: Rhinovirus A; summary of the method: as §3
rhinovirus A1B [26] = experiment: Antiviral activity against Human rhinovirus 1B infected in human HeLa cells assessed as reduction of viral yield at 42 uM treated 15 mins after viral adsorption measured after 10 hrs by neutral red-based plaque reduction assay; type: functional; details: Rhinovirus A
[27] = Ratio of IC50 for Human rhinovirus 1B to IC50 for Human rhinovirus 14; type: functional

Compound	selectivity ratio [1]	IC50 (rhinovirus A1B [2])	IC50 (rhinovirus B14 [3])	selectivity ratio [4]	CC50 at 72 h [5]	MNTC at 72 h [6]	other results
C1=C(/C=C/Cc2ccccc2)COc2ccccc21	5.52	13.6 µM	11.1 µM	6.76	75 µM	50 µM	
Clc1ccc(/C=C/C=C2\COc3ccc(Cl)cc3C2)cc1	2.18	11.5 µM	8.27 µM	3.02	25 µM	12.5 µM	
Clc1ccc2c(c1)C/C(=C/C=C/c1ccccc1)CO2	17.9	2.79 µM			50 µM	25 µM	inhibition at 25 µM (rhinovirus B14 [7]): 30.3%
Fc1ccc2c(c1)C/C(=C/C=C/c1ccccc1)CO2	13.5	5.57 µM	36.5 µM	2.05	75 µM	50 µM	
Clc1ccc(/C=C/C=C2\COc3ccccc3C2)cc1	36	1.39 µM	6.02 µM	8.31	50 µM	25 µM	
O=C1/C(=C/C#Cc2ccccc2)COc2ccc(Cl)cc21	9.51	7.89 µM	30.4 µM	2.47	75 µM	50 µM	
Clc1ccc2c(c1)C=C(/C=C/Cc1ccccc1)CO2	59.5	0.42 µM			25 µM	12.5 µM	inhibition at 12.5 µM (rhinovirus B14 [8]): 23%; log10PFU/ml (rhinovirus A1B [9]): 1.8; inhibition (rhinovirus A1B [10]): tde; inhibition at 42 µM (rhinovirus A1B [11]): 93%; inhibition at 42 µM (rhinovirus A1B [12]): > 80%; inhibition at 42 µM (rhinovirus A1B [13]): 35%; inhibition at 42 µM (rhinovirus A1B [14]): 6%; inhibition at 42 µM (rhinovirus A1B [15]): 16%; inhibition at 42 µM (rhinovirus A1B [16]): 31%; inhibition at 42 µM (rhinovirus A1B [17]): 1%; inhibition (rhinovirus A1B [18]): Active; log10PFU/ml (rhinovirus A1B [19]): 2.8; inhibition at 42 µM (rhinovirus A1B [20]): > 80%; inhibition at 42 µM (rhinovirus A1B [21]): 12%; inhibition at 42 µM (rhinovirus A1B [22]): > 80%; Activity (rhinovirus A1B [23]): inactive; PFU/ml (rhinovirus A1B [24]): 5110000; inhibition at 42 µM (rhinovirus A1B [25]): 88.5%; inhibition at 42 µM (rhinovirus A1B [26]): > 80%
O=C1/C(=C/C=C/c2ccc(Cl)cc2)COc2ccc(Cl)cc21	7.46	3.35 µM	1.42 µM	17.6	25 µM	12.5 µM	Ratio IC50 [27]: 2
O=C1/C(=C/C=C/c2ccc(Cl)cc2)COc2ccccc21	19.7	2.54 µM			50 µM	25 µM	inhibition at 25 µM (rhinovirus B14 [7]): 17.1%
C(/C=C/c1ccccc1)=C1/COc2ccccc2C1	101	0.99 µM	47.6 µM	2.1	100 µM	50 µM	
Clc1ccc(C/C=C/C2=Cc3ccccc3OC2)cc1	27.7	3.61 µM	45.1 µM	2.22	100 µM	50 µM	
O=C1/C(=C/C#Cc2ccccc2)COc2ccccc21	5.38	9.3 µM	20 µM	2.5	50 µM	25 µM	
Clc1ccc(C/C=C/C2=Cc3cc(Cl)ccc3OC2)cc1	10.3	9.73 µM			100 µM	25 µM	inhibition at 25 µM (rhinovirus B14 [7]): 27%
O=C1/C(=C/C=C/c2ccccc2)COc2ccccc21	29.4	0.85 µM			25 µM	12.5 µM	inhibition at 12.5 µM (rhinovirus B14 [8]): 7.2%
O=C1/C(=C/C=C/c2ccccc2)COc2ccc(F)cc21	10	4.98 µM	17 µM	2.94	50 µM	25 µM	
O=C1/C(=C/C=C/c2ccccc2)COc2ccc(Cl)cc21	50.5	0.99 µM			50 µM	25 µM	inhibition at 25 µM (rhinovirus B14 [7]): 48.6%
